Measured values reported in ChEMBL document CHEMBL1123291, “Modified di- and tripeptides of the C-terminal portion of oxytocin and vasopressin as possible cognition activation agents” (1986).
Non-standard residues stand in square brackets, D forms with d. Residues, ends and D or L forms follow the SMILES beside them. ξ: configuration not given here. *: point of attachment. Arg(NO2) = N=C(NCCC[C@H](N)C(=O)O)N[N+](=O)[O-]; ξArg(NO2) = N=C(NCCCC(N)C(=O)O)N[N+](=O)[O-]; Cbz = O=C(OCc1ccccc1)*; Boc = CC(C)(C)OC(=O)*; ξK = NCCCCC(N)C(=O)O

Columns and labels:
Format in all cases: functional
[1] = test system: Mus musculus; experiment: Ability to reverse electroconvulsive shock-induced amnesia in rodents following 1 ug/kg i.m. administration.
Summary of the method: (§1)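 Passive avoidance (step-through, lighted vs darkened compartment). […], ECS (20 mA, 1 s) was given transcorneally via saline-soaked electrodes, and maximal hindlimb extension was required. Drug was given im at selected doses 2 h post-training. One hour later, entry latency to the dark side was recorded, with 60 s counted as retention. At least 75% of ECS controls had to be amnesic. Replicates were mostly not run.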

[2] = test system: Mus musculus; experiment: Ability to reverse electroconvulsive shock-induced amnesia in rodents following 0.1 mg/kg i.m. administration.; conditions: route intramuscular; summary of the method: as §1
[3] = test system: Mus musculus; experiment: Ability to reverse electroconvulsive shock-induced amnesia in rodents following 0.01 mg/kg i.m. administration.; conditions: route intramuscular; summary of the method: as §1
[4] = test system: Rattus norvegicus; experiment: Ability (% reversal in rats) to reverse electroconvulsive shock-induced amnesia in rodents at a dose of 0.010 (mg/kg) administered intramuscularly (im); summary of the method: as §1
[5] = test system: Rattus norvegicus; experiment: Ability (% reversal in rats) to reverse electroconvulsive shock-induced amnesia in rodents at a dose of 0.0010 (mg/kg) (following i.m. administration); summary of the method: as §1
[6] = test system: Rattus norvegicus; experiment: Ability (% reversal in rats) to reverse electroconvulsive shock-induced amnesia in rodents at a dose of 0.10 (mg/kg) (following intramuscular dosing); summary of the method: as §1
[7] = test system: Rattus norvegicus; experiment: Compound was tested for its ability (% reversal in rats) to reverse electroconvulsive shock-induced amnesia in rodents at a dose of 1 (mg/kg) administered intramuscularly (im); summary of the method: as §1
[8] = test system: Rattus norvegicus; experiment: Compound was tested for its ability (% reversal in rats) to reverse electroconvulsive shock-induced amnesia in rodents at a dose of 100 (mg/kg) administered intramuscularly (im); summary of the method: as §1
[9] = test system: Rattus norvegicus; experiment: Compound was tested for its ability (% reversal in rats) to reverse electroconvulsive shock-induced amnesia in rodents at a dose of 10 (mg/kg) administered intramuscularly (im); summary of the method: as §1
[10] = test system: Rattus norvegicus; experiment: Compound was tested for its ability (% reversal in rats) to reverse electroconvulsive shock-induced amnesia in rodents at a dose of 0.010 (mg/kg) administered intramuscularly (im).; summary of the method: as §1

Row | SMILES | Reversal [1] [%] | Reversal [2] [%] | Reversal [3] [%] | Reversal [4] [%] | Reversal [5] [%] | Reversal [6] [%] | Reversal [7] [%] | Reversal [8] [%] | Reversal [9] [%] | Reversal [10] [%]
1 | NCCCC[C@H](NC(=O)[C@@H]1CCCN1C(=O)OCc1ccccc1)C(=O)NCC(=O)O (Cbz-Pro-Lys-Gly-OH) | 100 | 79 | 79 |  |  |  |  |  |  | 
2 | CC(C)C[C@H](NC(=O)[C@@H]1CCCN1C(=O)OCc1ccccc1)C(=O)NCC(N)=O (Cbz-Pro-Leu-Gly-NH2) | 93 | 100 | 47 |  |  |  |  |  |  | 
3 | Cc1ccc(S(=O)(=O)N2CCCC2C(=O)NC(CNCC(=O)O)CC(C)C)cc1 (stereo not given) |  |  |  | 33 | 17 | 17 |  |  |  | 
4 | O=C(NC(Cc1ccccc1)CN1C(=O)C2CCCN2C(=O)C1Cc1c[nH]cn1)c1ccccc1 (stereo not given) |  |  |  | 0 | 0 | 43 | 50 | 83 | 30 | 
5 | Cc1ccc(S(=O)(=O)N2CCCC2CNC(CC(C)C)C(=O)NCC(=O)O)cc1 (stereo not given) |  |  |  | 33 | 33 | 0 |  |  |  | 
6 | Cc1ccc(C(=O)NC(CSCC(=O)O)CC(C)C)s1 (stereo not given) |  |  |  | 60 | 60 | 20 |  |  |  | 
7 | N=C(N)NCCC[C@H](NC(=O)[C@@H]1CCCN1)C(=O)NCC(N)=O (H-Pro-Arg-Gly-NH2) | 30 | 30 | 0 |  |  |  |  |  |  | 
8 | CC(C)C[C@@H](CSCC(=O)O)NCC1CCCN1C(=O)OCc1ccccc1 (stereo not given in full) |  |  |  | 80 | 20 | 60 | 60 | 100 | 0 | 
9 | NCCCC[C@H](NC(=O)[C@@H]1CCCN1C(=O)[C@@H]1CSSC[C@H](N)C(=O)N[C@@H](Cc2ccc(O)cc2)C(=O)N[C@@H](Cc2ccccc2)C(=O)N[C@@H](CCC(N)=O)C(=O)N[C@@H](CC(N)=O)C(=O)N1)C(=O)NCC(N)=O | 58 | 67 | 58 |  | 20 | 56 |  |  |  | 20
10 | CC(C)CC(OCC1CCCN1C(=O)OCc1ccccc1)C(=O)NCC(N)=O (stereo not given) |  |  |  | 0 | 33 | 0 |  |  |  | 
11 | CC(C)CC(CSCC(N)=O)NCC1CCCN1C(=O)OCc1ccccc1 (stereo not given) |  |  |  | 25 | 45 | 25 |  |  |  | 
12 | CCCNC(=O)C(CC(C)C)SCC1CCCN1C(=O)OCc1ccccc1 (stereo not given) |  |  |  | 20 | 60 | 20 |  |  |  | 
13 | O=C(O)CNC(=O)COCC1CCCN1C(=O)OCc1ccccc1 (stereo not given) |  |  |  | 43 | 14 | 57 |  |  |  | 
14 | CC(C)(C)OC(=O)NC(CCC/N=C(\N)N[N+](=O)[O-])C(=O)NCC(N)=O (stereo not given) (Boc-[ξArg(NO2)]-Gly-NH2) | 33 | 73 | 53 |  |  |  |  |  |  | 
15 | CC(C)CC1CN(C[C@H](CC(C)C)NC(=O)[C@@H]2CCC(=O)N2)CC(=O)N1 (stereo not given in full) |  |  |  |  |  |  | 0 | 0 | 0 | 
16 | CC(C)CC(COCC(N)=O)NC(=O)C1CCCN1C(=O)OCc1ccccc1 (stereo not given) |  |  |  | 57 | 42 | 14 |  |  |  | 
17 | CC(C)(C)OC(=O)NCCCC[C@H](NC(=O)[C@@H]1CCCN1C(=O)OCc1ccccc1)C(=O)NCC(N)=O (Cbz-Pro-Lys(Boc)-Gly-NH2) |  |  |  | 0 | 50 | 0 |  |  |  | 
18 | CC(C)(C)OC(=O)NC(CCCCNC(=O)OCc1ccccc1)C(=O)NCC(N)=O (stereo not given) (Boc-[ξK](Cbz)-Gly-NH2) | 48 | 35 | 53 | 47 | 33 | 16 |  |  |  | 
19 | CC(C)CC(COCC(=O)O)NC(=O)C1CCCN1C(=O)OCc1ccccc1 (stereo not given) |  |  |  | 0 | 29 | 0 |  |  |  | 
20 | NCCCC[C@H](NC(=O)[C@@H]1CCCN1C(=O)OCc1ccccc1)C(=O)NCC(N)=O (Cbz-Pro-Lys-Gly-NH2) | 9 | 63 | 100 |  |  |  |  |  |  | 
21 | CC(C)(C)OC(=O)NCCCCC(NC(=O)OCc1ccccc1)C(=O)NCC(N)=O (stereo not given) (Cbz-[ξK](Boc)-Gly-NH2) | 33 | 33 | 25 |  |  |  |  |  |  | 
22 | CC(C)CC(CSCC(=O)O)NC(=O)c1ccccn1 (stereo not given) |  |  |  | 0 | 57 | 14 |  |  |  | 

Row | SMILES | Reversal [1] [%] | Reversal [2] [%] | Reversal [3] [%] | Reversal [4] [%] | Reversal [5] [%] | Reversal [6] [%] | Reversal [7] [%] | Reversal [8] [%] | Reversal [9] [%] | Reversal [10] [%]
23 | CCSCCNC(=O)C(CC(C)C)SCC1CCCN1C(=O)OCc1ccccc1 (stereo not given) |  |  |  | 0 | 33 | 0 |  |  |  | 
24 | O=C(NCCCCC(CO)NC(=O)C1CCCN1C(=O)OCc1ccccc1)OCc1ccccc1 (stereo not given) |  |  |  | 40 | 50 | 40 | 0 | 0 | 20 | 
25 | O=C(NCCCCC(SCC1CCCN1C(=O)OCc1ccccc1)C(=O)[O-])OCc1ccccc1.[Na+] (stereo not given) |  |  |  | 12 | 45 | 45 |  |  |  | 
26 | CC(C)(C)OC(=O)N1CCC[C@H]1C(=O)N[C@@H](CCCN=C(N)N)C(=O)NCC(N)=O (Boc-Pro-Arg-Gly-NH2) | 0 | 71 | 43 |  |  |  |  |  |  | 
27 | CC(C)(C)OC(=O)N1CCC[C@H]1C(=O)N[C@@H](CCC/N=C(\N)N[N+](=O)[O-])C(=O)NCC(N)=O (Boc-Pro-[Arg(NO2)]-Gly-NH2) | 44 | 33 | 20 |  |  |  |  |  |  | 
28 | CC(C)(C)OC(=O)N1CCC[C@H]1C(=O)N[C@@H](CCCCN)C(=O)NCC(N)=O (Boc-Pro-Lys-Gly-NH2) | 25 | 33 | 17 |  |  |  |  |  |  | 
29 | NC(=O)CNC(=O)[C@@H](N)CCCN=C(N)N (H-Arg-Gly-NH2) | 51 | 27 | 20 |  |  |  |  |  |  | 
30 | NC(=O)CNC(=O)COCC1CCCN1C(=O)OCc1ccccc1 (stereo not given) |  |  |  | 33 | 56 | 20 |  |  |  | 
31 | NC(=O)CNC(=O)[C@H](CCCCNC(=O)OCc1ccccc1)NC(=O)[C@@H]1CCCN1 (H-Pro-Lys(Cbz)-Gly-NH2) | 66 | 100 | 92 |  | 60 | 60 |  |  |  | 40
32 | Cc1ccc(S(=O)(=O)N2CCCC2CN[C@@H](CC(C)C)C(=O)NCC(N)=O)cc1 (stereo not given in full) |  |  |  | 0 | 0 | 34 | 75 | 87 | 62 | 
33 | CC(C)CC(/C=C/CC(N)=O)NC(=O)C1CCCN1C(=O)OCc1ccccc1 (stereo not given) |  |  |  | 77 | 33 | 44 |  |  |  | 
34 | NCCCC[C@H](NC(=O)[C@@H]1CCCN1)C(=O)NCC(N)=O (H-Pro-Lys-Gly-NH2) | 100 | 39 | 48 | 78 | 78 | 78 |  |  |  | 
35 | NC(=O)CNC(=O)[C@H](CCCCNC(=O)OCc1ccccc1)NCC1CCCN1 (stereo not given in full) |  |  |  | 16 | 0 | 33 | 16 | 83 | 16 | 
36 | COC(=O)CNC(=O)[C@H](CCCCNC(=O)OC(C)(C)C)NC(=O)[C@@H]1CCCN1C(=O)OCc1ccccc1 (Cbz-Pro-Lys(Boc)-Gly-OMe) | 91 | 0 | 54 |  |  |  |  |  |  | 
37 | NC(=O)CC[C@@H]1NC(=O)[C@H](Cc2ccccc2)NC(=O)[C@H](Cc2ccc(O)cc2)NC(=O)[C@@H](N)CSSC[C@@H](C(=O)N2CCC[C@H]2C(=O)N[C@@H](CCCN=C(N)N)C(=O)NCC(N)=O)NC(=O)[C@H](CC(N)=O)NC1=O |  |  |  | 100 | 0 | 60 |  |  |  | 
38 | O=C(O)COCC1CCCN1C(=O)OCc1ccccc1 (stereo not given) |  |  |  | 40 | 40 | 50 | 37 | 62 | 62 | 
39 | CC(C)CC(OCC1CCCN1C(=O)OCc1ccccc1)C(=O)NCC(=O)O (stereo not given) |  |  |  | 71 | 29 | 43 |  |  |  | 
40 | CC(C)(C)OC(=O)N1CCCC1CN[C@@H](CCCCNC(=O)OCc1ccccc1)C(=O)NCC(N)=O (stereo not given in full) |  |  |  | 33 | 16 | 16 |  |  |  | 
41 | CC(C)CC(CSCC(=O)O)NC(=O)C1CCCN1C(=O)OCc1ccccc1 (stereo not given) | 69 | 69 | 77 | 57 | 57 | 14 |  |  |  | 
42 | CC(C)C[C@H](NC(=O)[C@@H]1CCCN1)C(=O)NCC(N)=O (H-Pro-Leu-Gly-NH2) | 42 | 42 | 33 | 43 | 14 | 43 |  |  |  | 
43 | CC(C)(C)OC(=O)N1CCC[C@H]1C(=O)N[C@@H](CCCCNC(=O)OCc1ccccc1)C(=O)NCC(N)=O (Boc-Pro-Lys(Cbz)-Gly-NH2) | 91 | 0 | 63 |  |  |  |  |  |  | 
